Test results taken from PubChem BioAssay.
Activity calls are given as the source filed them.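 Rule for the calls, unless noted: active = viability at or under a set limit in both replicates, limit being median viability minus 3 SD (cut at about 48% in these data, passing the limit was not always enough); inconclusive = at or under the limit in just one replicate; inactive = at or above the limit in both replicates.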

Experiments:
[1] = reducers of endogenous Her2 protein level, primary screen, SKBR3 breast tumor cells, AlphaScreen, ATP viability (AID 461;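 active = Her2 level under about 52% in both replicate screens, with viability over 70% of control, limit read from the data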;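 for Her2 level: lower value means less Her2 protein in the cells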;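 for viability: percent of carrier control wells set as 100% viability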); settings: 18-24 h, measured here: SKBR3 viability, ATP luminescence, at 10 µM
[2] = biological target: Receptor tyrosine-protein kinase erbB-2 (Homo sapiens) (UniProt P04626); test: as above; settings: 18-24 h, at 10 µM, stronger effect = lower value
[3] = SK-BR-3 cell growth inhibitors, pilot screen, 24 h, human (AID 572;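 active = viability at or below 10% of carrier control in both of two separate runs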;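 note: compound exposure lasted between 18 and 24 h rather than exactly 24 h; 100% = carrier-treated control wells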); settings: SK-BR-3 viability, CellTiter-Glo luminescence, at 10 µM, stronger effect = lower value
[4] = HUVEC growth inhibition – cell-based, human, primary screen (AID 575;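 active = viability at or below 30% in both replicate assays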;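 note: 100% = median of untreated cell wells with 0.1% DMSO on each plate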); settings: HUVEC proliferation, CellTiter-Glo luminescence, 72 h; at 10 µM; stronger effect = lower value
Outline: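 Test system: primary human umbilical vein endothelial cells; medium: endothelial basal medium with 2% FBS plus growth supplements; dosing: 10 µM compound only; times: 72 h treatment at 37 °C; signal: CTG luminescence; read-out: % viability relative to median vehicle-well signal on each plate; control set: vehicle and MePR control wells; plate: 384-well, collagen-coated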

[5] = growth inhibitors of H69AR lung tumor, primary screen, human, duplicate replicates (AID 580); settings: H69AR lung tumor cells viability, ATP luminescence, 72 h; at 10 µM; stronger effect = lower value;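 note: 100% = mean luminescence of untreated wells and 0% = no signal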
[6] = reversal of MRP1-mediated doxorubicin resistance, pilot screen, H69AR cells, doxorubicin co-treatment (AID 601;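 active = viability loss from added drug above about 55%, and viability with drug at most 40%, in both replicates, limit read from the data, passing the limit was not always enough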); settings: CellTiter-Glo, 72 h, at 10 µM; for differential viability (reversal): stronger effect = higher value
[7] = 384-well plate pilot, post-Golgi transport modulator project, inhibition of yeast transport mutant growth (AID 636; in the data active = inhibition above about 31%); settings: absorbance 615 nm, about 18 h, stronger effect = higher value
[8] = growth suppression of yeast trafficking mutant, preliminary HTS, modulators of trafficking downstream of Golgi apparatus project, 1536-format plate, OD 615 nm (AID 637; in the data active = inhibition above about 30%); settings: yeast transport mutant growth, absorbance 615 nm, 18 h; stronger effect = higher value
[9] = H69AR cells + 2 uM doxorubicin, measured here: viability with 2 uM doxorubicin, stronger effect = lower value
[10] = H69AR cells, compound alone cytotoxicity

Sequence of Receptor tyrosine-protein kinase erbB-2 (Homo sapiens) (P04626 whole entry, looked up): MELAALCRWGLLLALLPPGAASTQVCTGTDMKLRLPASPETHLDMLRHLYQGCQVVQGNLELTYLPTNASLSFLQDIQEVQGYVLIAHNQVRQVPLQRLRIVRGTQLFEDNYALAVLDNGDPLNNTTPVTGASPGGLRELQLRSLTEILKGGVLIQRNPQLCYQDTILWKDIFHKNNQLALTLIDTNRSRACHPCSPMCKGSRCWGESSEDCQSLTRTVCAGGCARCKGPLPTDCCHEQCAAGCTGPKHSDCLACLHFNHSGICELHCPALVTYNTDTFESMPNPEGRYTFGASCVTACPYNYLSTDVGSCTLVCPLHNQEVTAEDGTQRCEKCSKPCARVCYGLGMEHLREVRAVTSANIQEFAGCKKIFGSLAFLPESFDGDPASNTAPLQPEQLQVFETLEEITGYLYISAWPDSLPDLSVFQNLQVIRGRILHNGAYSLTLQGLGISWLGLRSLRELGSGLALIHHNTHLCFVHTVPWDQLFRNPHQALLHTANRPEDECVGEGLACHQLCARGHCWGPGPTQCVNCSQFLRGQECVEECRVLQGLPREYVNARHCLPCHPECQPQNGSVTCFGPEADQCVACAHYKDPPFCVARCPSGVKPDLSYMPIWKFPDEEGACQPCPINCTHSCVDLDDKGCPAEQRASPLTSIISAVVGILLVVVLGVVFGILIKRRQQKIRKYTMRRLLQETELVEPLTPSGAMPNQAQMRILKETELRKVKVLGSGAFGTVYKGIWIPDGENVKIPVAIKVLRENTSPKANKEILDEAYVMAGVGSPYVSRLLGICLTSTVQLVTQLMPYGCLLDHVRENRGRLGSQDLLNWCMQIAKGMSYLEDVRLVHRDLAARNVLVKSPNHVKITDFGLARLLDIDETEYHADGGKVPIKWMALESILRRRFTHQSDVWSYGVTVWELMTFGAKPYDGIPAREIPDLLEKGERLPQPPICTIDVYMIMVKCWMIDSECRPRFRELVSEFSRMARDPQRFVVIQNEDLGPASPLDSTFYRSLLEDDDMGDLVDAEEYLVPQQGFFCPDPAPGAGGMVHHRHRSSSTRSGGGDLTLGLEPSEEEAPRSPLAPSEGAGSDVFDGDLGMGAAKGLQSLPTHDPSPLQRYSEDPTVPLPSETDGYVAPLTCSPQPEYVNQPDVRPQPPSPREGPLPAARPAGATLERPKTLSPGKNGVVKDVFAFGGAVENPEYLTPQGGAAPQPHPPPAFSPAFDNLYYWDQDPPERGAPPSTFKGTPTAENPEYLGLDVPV

| Structure (SMILES) | viability [1] | Her2 level [2] | viability [3] | viability [4] | viability [5] | differential viability (reversal) ([6]; H69AR cells + 2 uM doxorubicin) | viability [6, 9] | viability [6, 10] | inhibition [7] | inhibition [8] |
| --- | --- | --- | --- | --- | --- | --- | --- | --- | --- | --- |
| COc1ccccc1C(=O)N1CCN(CCc2ccccc2)CC1 | 102% | 124% (inactive) | 102% (inactive) | 88.2% (inactive) | 103% (inactive) | 3.95% (inactive) | 99.2% | 103% | 0% (inactive) | -4.17% (inactive) |
| Cc1cc(-c2ccccc2)nc2cc(C(N)=O)nn12 | 102% | 94% (inactive) | 102% (inactive) | 101% (inactive) | 96% (inactive) | 8.83% (inactive) | 87.1% | 96% | -2.63% (inactive) | 1.61% (inactive) |
| CN(C)c1cccc(NC(=O)CCc2ccccc2)c1 | 86% | 90% (inactive) | 86% (inactive) | 89.9% (inactive) | 94.5% (inactive) | -7.99% (inactive) | 102% | 94.5% | -5.89% (inactive) | 2.38% (inactive) |
| COC(=O)c1ccccc1NC(=O)Nc1cc(C)cc(C)n1 | 96% | 86% (inactive) | 96% (inactive) | 103% (inactive) | 102% (inactive) | 6.95% (inactive) | 94.8% | 102% | -1.58% (inactive) | -1.9% (inactive) |
| Cc1cc(C)c2c(n1)nn1c(NCCCN3CCOCC3)cc(C)nc21 | 106% | 79% (inactive) | 106% (inactive) | 98.8% (inactive) | 97.7% (inactive) | 7.13% (inactive) | 90.6% | 97.7% | -5.54% (inactive) | 2.38% (inactive) |
| COc1ccccc1C(O)P(=O)(OC(C)C)c1ccc(N(C)C)cc1 (stereo not given) | 101% | 120% (inactive) | 101% (inactive) | 104% (inactive) | 98.1% (inactive) | 11.6% (inactive) | 86.5% | 98.1% | -6.53% (inactive) | -5% (inactive) |
| O=C(O)CSc1ccc2ccccc2n1 | 95.5% | 81% (inactive) | 95.5% (inactive) | 106% (inactive) | 90% (inactive) | 9.33% (inactive) | 80.7% | 90% | -7.47% (inactive) | 5.48% (inactive) |
| O=C(N1CCN(c2ccccc2F)CC1)C12CC3CC(CC(C3)C1)C2 | 88.5% | 87.5% (inactive) | 88.5% (inactive) | 93.7% (inactive) | 89.9% (inactive) | -8.84% (inactive) | 98.7% | 89.9% | -5.6% (inactive) | 3.97% (inactive) |
| Fc1ccc(-c2cnc[nH]2)cc1 | 98.5% | 99.5% (inactive) | 98.5% (inactive) | 80.8% (inactive) | 96.7% (inactive) | 6.2% (inactive) | 90.4% | 96.7% | 1.32% (inactive) | -8.55% (inactive) |
| N#CC(C(=O)CCN1C(=O)C2CC=CCC2C1=O)c1nc2ccccc2[nH]1 (stereo not given) | 116% | 98% (inactive) | 116% (inactive) | 95.9% (inactive) | 91.1% (inactive) | 3.88% (inactive) | 87.2% | 91.1% | -5.07% (inactive) | 6.23% (inactive) |
| Cc1nc(N2CCN(c3ncccn3)CC2)c2oc3ccccc3c2n1 | 85% | 106% (inactive) | 85% (inactive) | 83.9% (inactive) | 99.4% (inactive) | -11.8% (inactive) | 111% | 99.4% | -5.47% (inactive) | -2.06% (inactive) |
| O=C(COC(=O)Cc1cccc(C(F)(F)F)c1)NCC1CCCO1 (stereo not given) | 94% | 98.5% (inactive) | 94% (inactive) | 96.5% (inactive) | 96.4% (inactive) | 22.8% (inactive) | 73.5% | 96.4% | -5.13% (inactive) | -4.36% (inactive) |
| CN(Cc1ccccc1)Cc1nc2c([nH]1)c(=O)[nH]c(=O)n2C | 92% | 90.5% (inactive) | 92% (inactive) | 79.2% (inactive) | 90.9% (inactive) | 8.36% (inactive) | 82.6% | 90.9% | -3.6% (inactive) | -1.31% (inactive) |
| O=C1NC(=O)C2(CCC(C(=O)O)C2)N1 (stereo not given) | 93.5% | 84% (inactive) | 93.5% (inactive) | 96.4% (inactive) | 94.2% (inactive) | -0.33% (inactive) | 94.5% | 94.2% | -5.73% (inactive) | 2.46% (inactive) |
| O=C(c1cccc(C(=O)N2CCN(c3ccc(F)cc3)CC2)c1)N1CCN(c2ccc(F)cc2)CC1 | 110% | 102% (inactive) | 110% (inactive) | 74% (inactive) | 73.4% (inactive) | 24% (inactive) | 49.4% | 73.4% | 3.51% (inactive) | 2.95% (inactive) |
| COc1ccc(C)cc1S(=O)(=O)N(C)CC(=O)Nc1ccc2c(c1)OCO2 | 129% | 98% (inactive) | 129% (inactive) | 92.7% (inactive) | 89.2% (inactive) | 1.07% (inactive) | 88.1% | 89.2% | -4.67% (inactive) | -4.92% (inactive) |
| CC(=O)Nc1ccc(NS(=O)(=O)c2ccc(Cl)c(C(=O)O)c2)cc1 | 106% | 108% (inactive) | 106% (inactive) | 100% (inactive) | 103% (inactive) | 9.96% (inactive) | 92.8% | 103% | -4.61% (inactive) | -3.17% (inactive) |
| Cc1nc(C)c(C(=O)Nc2ccc(Oc3ccccc3)cc2)o1 | 94.5% | 82% (inactive) | 94.5% (inactive) | 66.4% (inactive) | 103% (inactive) | 23.8% (inactive) | 79.4% | 103% | -6.35% (inactive) | -6.5% (inactive) |
| CC(=O)CCc1ccc(OCCCCn2cncn2)cc1 | 113% | 105% (inactive) | 113% (inactive) | 98.2% (inactive) | 92.9% (inactive) | 3.28% (inactive) | 89.6% | 92.9% | -4.94% (inactive) | 1.59% (inactive) |
| COc1cc2c(cc1OC)C(c1ccccc1O)N(C1CC(=O)N(c3ccccc3)C1=O)CC2 (stereo not given) | 113% | 96.5% (inactive) | 113% (inactive) | 97.7% (inactive) | 99.8% (inactive) | 18.3% (inactive) | 81.5% | 99.8% | -4.42% (inactive) | -5.08% (inactive) |
| CCOCCCNC(=O)c1cc2sc(Cl)cc2n1CC | 89% | 88% (inactive) | 89% (inactive) | 60% (inactive) | 28.5% (active) | -44% (inactive) | 72.5% | 28.5% | -8.36% (inactive) | -0.95% (inactive) |
| CCOc1cc(C2/C(=C(/O)c3ccc(OC(C)C)cc3)C(=O)C(=O)N2CCCOC)ccc1O (stereo not given) | 91.5% | 83.5% (inactive) | 91.5% (inactive) | 103% (inactive) | 99.1% (inactive) | 1.7% (inactive) | 97.4% | 99.1% | 1.82% (inactive) | 3.17% (inactive) |
| COc1ccccc1-c1cc(C(=O)Nc2cc(C)nn2-c2ccccc2)no1 | 89% | 81.5% (inactive) | 89% (inactive) | 61% (inactive) | 15.5% (active) | -33.6% (inactive) | 49.1% | 15.5% | 7.84% (inactive) | -3.11% (inactive) |
| COc1ccccc1OCc1ccc(C(=O)Nc2ccncc2)o1 | 79.5% | 92% (inactive) | 79.5% (inactive) | 84.9% (inactive) | 89.4% (inactive) | -0.005% (inactive) | 89.4% | 89.4% | -3.07% (inactive) | 6.61% (inactive) |
| Cc1cccc(C)c1NC(=O)c1cc(S(=O)(=O)N2CCOCC2)ccc1F | 88.5% | 78.5% (inactive) | 88.5% (inactive) | 102% (inactive) | 89.9% (inactive) | 0.745% (inactive) | 89.2% | 89.9% | -5.53% (inactive) | -9.17% (inactive) |
| CC1Cc2ccccc2N1Cc1cc(=O)n2ccsc2n1 (stereo not given) | 102% | 78.5% (inactive) | 102% (inactive) | 80.4% (inactive) | 74.7% (inactive) | -17.9% (inactive) | 92.6% | 74.7% | -2.99% (inactive) | -6.98% (inactive) |
| COc1ccc(N2CCN(CCNS(=O)(=O)c3cccc4nsnc34)CC2)cc1 | 98% | 91% (inactive) | 98% (inactive) | 102% (inactive) | 91.1% (inactive) | -2.98% (inactive) | 94.1% | 91.1% | -5.2% (inactive) | 1.11% (inactive) |
| Cc1ccc(S(=O)(=O)N2CCN(C(=O)CSc3nnnn3C)C2)cc1 | 110% | 104% (inactive) | 110% (inactive) | 85.3% (inactive) | 102% (inactive) | 1.78% (inactive) | 101% | 102% | -0.66% (inactive) | 0.17% (inactive) |
